The values that follow come from ChEMBL document CHEMBL1914406, “Inhibitory effect of novel 5-O-acyl juglones on mammalian DNA polymerase activity, cancer cell growth and inflammatory response” (Bioorg Med Chem, 2011).

Calls of active or inactive are those of the source. The rule behind the calls is not given here. Where only a bound is given, the exact number is not on record here.

In data set [1] the target is T1, DNA polymerase lambda (Homo sapiens) (UniProt Q9UGP5).
T1 sequence (whole entry): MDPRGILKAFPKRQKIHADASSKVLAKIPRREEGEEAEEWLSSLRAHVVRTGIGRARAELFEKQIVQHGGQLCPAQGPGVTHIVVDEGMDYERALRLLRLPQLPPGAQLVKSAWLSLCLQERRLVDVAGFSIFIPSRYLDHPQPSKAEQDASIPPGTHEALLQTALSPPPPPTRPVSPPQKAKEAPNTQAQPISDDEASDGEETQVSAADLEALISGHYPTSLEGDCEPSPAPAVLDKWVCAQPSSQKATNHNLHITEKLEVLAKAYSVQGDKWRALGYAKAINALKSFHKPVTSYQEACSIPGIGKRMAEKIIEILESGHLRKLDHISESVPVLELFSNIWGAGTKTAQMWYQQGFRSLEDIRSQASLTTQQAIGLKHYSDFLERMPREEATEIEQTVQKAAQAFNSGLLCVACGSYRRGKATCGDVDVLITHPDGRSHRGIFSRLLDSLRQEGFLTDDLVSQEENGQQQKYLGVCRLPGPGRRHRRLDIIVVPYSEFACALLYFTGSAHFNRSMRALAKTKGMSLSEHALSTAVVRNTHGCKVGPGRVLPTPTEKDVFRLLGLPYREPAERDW
In words: Inhibition of recombinant His-tagged human DNA polymerase lambda using poly(dA)/oligo(dT)18 (A/T = 2/1) and dTTP as the DNA template-primer and nucleotide substrate at 10 uM after 60 mins. The method in brief: (§1)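 Compound in DMSO, sonicated 30 s. Premixed 0 °C, 10 min with enzyme (0.05 units) in 50 mM Tris-HCl pH 7.5, 1 mM DTT, 50% glycerol, 0.1 mM EDTA, then added to standard reaction mixture. Template-primers: poly(dA)/oligo(dT)18 (2/1) for pols, oligo(dT)18 for TdT, poly(rA)/oligo(dT)18 for HIV-1 RT, with [3H]dTTP. 60 min at 37 °C (Taq 74 °C). Activity relative to no-inhibitor control; mean ± SE of three experiments.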

Data set [2] is filed under the species Bos taurus. The data set is described as follows: Inhibition of calf DNA polymerase alpha using bovine deoxyribonuclease 1-treated DNA and dNTP as the DNA template-primer and nucleotide substrate at 10 uM after 60 mins.
For data set [3], the species on record is Homo sapiens. In words: Inhibition of histidine-tagged human DNA polymerase gamma using bovine deoxyribonuclease 1-treated DNA and dNTP as the DNA template-primer and nucleotide substrate at 10 uM after 60 mins.
For data set [4], the species on record is Bos taurus. The data set is described as follows: Inhibition of calf DNA polymerase alpha using poly(dA)/oligo(dT)18 (A/T = 2/1) and dTTP as the DNA template-primer and nucleotide substrate at 10 uM after 60 mins. The method, boiled down: as §1
Data set [5] addresses T1, DNA polymerase lambda (Homo sapiens). The data set is described as follows: Inhibition of recombinant His-tagged human DNA polymerase lambda using bovine deoxyribonuclease 1-treated DNA and dNTP as the DNA template-primer and nucleotide substrate at 10 uM after 60 mins.
Data set [6] can be described thus: Cytotoxicity against mouse RAW264.7 cells. It is filed as cell-based. Conditions: read-out: LD50 (the source's name).
For data set [7], the species on record is Homo sapiens. In words: Inhibition of histidine-tagged human DNA polymerase gamma using poly(dA)/oligo(dT)18 (A/T = 2/1) and dTTP as the DNA template-primer and nucleotide substrate at 10 uM after 60 mins. The method in brief:
as §1

The target in data set [8] is T2, DNA polymerase kappa (Homo sapiens) (UniProt Q9UBT6).
T2 sequence (whole entry): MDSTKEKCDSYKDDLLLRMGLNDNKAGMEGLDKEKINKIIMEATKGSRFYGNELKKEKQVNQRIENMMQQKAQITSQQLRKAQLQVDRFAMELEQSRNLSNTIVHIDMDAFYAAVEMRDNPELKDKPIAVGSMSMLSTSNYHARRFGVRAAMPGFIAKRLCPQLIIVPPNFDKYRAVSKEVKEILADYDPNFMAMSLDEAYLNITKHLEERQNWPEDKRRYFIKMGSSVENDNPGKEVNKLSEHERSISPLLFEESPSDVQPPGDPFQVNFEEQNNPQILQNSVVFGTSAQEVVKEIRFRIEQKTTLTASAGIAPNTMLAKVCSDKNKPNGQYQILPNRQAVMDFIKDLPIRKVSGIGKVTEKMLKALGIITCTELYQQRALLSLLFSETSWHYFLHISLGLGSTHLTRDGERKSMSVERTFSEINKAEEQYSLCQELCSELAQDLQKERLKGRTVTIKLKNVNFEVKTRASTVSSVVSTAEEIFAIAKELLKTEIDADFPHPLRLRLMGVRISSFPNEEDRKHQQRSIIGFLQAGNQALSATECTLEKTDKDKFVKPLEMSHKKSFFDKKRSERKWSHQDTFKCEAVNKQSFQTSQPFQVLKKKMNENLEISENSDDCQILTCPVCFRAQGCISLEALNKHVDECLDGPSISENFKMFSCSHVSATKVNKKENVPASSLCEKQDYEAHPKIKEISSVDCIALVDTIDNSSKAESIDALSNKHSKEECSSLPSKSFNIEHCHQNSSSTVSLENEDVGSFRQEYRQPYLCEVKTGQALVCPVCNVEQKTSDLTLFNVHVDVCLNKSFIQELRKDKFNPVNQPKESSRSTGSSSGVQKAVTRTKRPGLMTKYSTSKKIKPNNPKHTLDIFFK
The data set is described as follows: Inhibition of C-terminal His6-tagged human DNA polymerase kappa (amino acids 1 to 560) using bovine deoxyribonuclease 1-treated DNA and dNTP as the DNA template-primer and nucleotide substrate at 10 uM after 60 mins.

For data set [9], the system named is RAW264.7. The data set is described as follows: Cytotoxicity against mouse RAW264.7 cells at 5 uM. As to conditions: raw264.7, 5 µM. The data set is classed as cell-based.
For data set [10], the system named is RAW264.7. In words: Antiinflammatory activity in mouse RAW264.7 cells assessed as inhibition of LPS-induced TNFalpha secretion at 5 uM treated 30 mins before LPS challenge measured after 24 hrs by ELISA. It is filed as functional, cell-based. The method in brief:
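RAW264.7 cells in MEM with 4.5 g/L glucose, 10% FCS, 5 mM L-glutamine, at 37 °C in 5% CO2. Seeded at 5 × 10⁴ cells/well and grown 24 h. Compound (final 1 and 5 µM) given 30 min before 100 ng/mL LPS. After 24 h, TNF-α in the medium measured by ELISA, relative to the no-compound value (100%). Mean ± SE, n = 4.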

The test system of data set [11] is HCT-116. In words: Cytotoxicity against human HCT116 cells by WST-1 assay. The data set is classed as functional, cell-based. The method, boiled down:
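HCT116 colon carcinoma cells (ATCC) grown in McCoy's 5A with 10% FBS, penicillin and streptomycin, 37 °C, 5% CO2. Plated at 1 × 10⁴ cells/well together with compound, which was diluted from a 10 mM DMSO stock into medium (final 0.5% DMSO). Incubated 24 h. Viability read by WST-1, expressed relative to untreated cells.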
(Formazan colour is commonly taken as a measure of viable cells.)

The subject of data set [12] is Mus musculus. In words: Antiinflammatory activity in mouse assessed as inhibition of TPA-induced mouse ear edema at 500 ug/ear administered 30 mins before TPA challenge measured after 7 hrs relative to untreated control. The data set is classed as functional, organism-based. The method in brief: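 Compound (500 µg) applied to one mouse ear; 30 min later TPA (0.5 µg) applied to both ears. Edema scored after 7 h and expressed as percentage of edema. Mean ± SE, n = 6.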

Data set [13] concerns the target T2, DNA polymerase kappa (Homo sapiens). The data set is described as follows: Inhibition of C-terminal His6-tagged human DNA polymerase kappa (amino acids 1 to 560) using poly(dA)/oligo(dT)18 (A/T = 2/1) and dTTP as the DNA template-primer and nucleotide substrate at 10 uM after 60 mins.

Consider `CC/C=C\C/C=C\C/C=C\C/C=C\C/C=C\CCCC(=O)O` [ICOSAPENT], for which the inhibition entry in data set [1], in [2], in [3], in [4], in data set [5] and in data set [7] was “inactive” each time. Also, the inhibition entry in [8] and in data set [13] was “inactive” throughout. Moreover, in data set [6], the CC50 is over 10 µM. The Activity result in data set [9] is given as “Non-toxic”. The outcome in data set [10], in data set [11] and in data set [12] was inactive.

As for `CCCCCCCCCCCC(=O)O` [DODECANOATE], the inhibition entry in [1], in data set [2], in data set [3], in data set [4], in data set [5] and in data set [7] was “inactive” in each case. Moreover, the inhibition entry in data set [8] and in data set [13] was “inactive” each time. Also, in data set [6], the CC50 was over 10 µM. Besides, the Activity entry in data set [9] is given as “Non-toxic”. Moreover, the outcome in data set [10], in data set [11] and in data set [12] was inactive.

Regarding `CCCCCC(=O)O` [HEXANOATE], the inhibition result in [1], in [2], in data set [3], in data set [4], in data set [5] and in data set [7] was “inactive” each time. Also, the inhibition result in data set [8] and in data set [13] was “inactive” in each case. In data set [6], the CC50 is over 10 µM. The Activity entry in data set [9] was “Non-toxic”. The result in data set [10], in data set [11] and in [12] was inactive.

For the compound `CC/C=C\C/C=C\C/C=C\CCCCCCCC(=O)O` [LINOLENIC ACID], the inhibition entry in data set [1], in data set [2], in [3], in data set [4], in [5] and in data set [7] was “inactive” throughout. Further, the inhibition result in data set [8] and in data set [13] was “inactive” throughout. The CC50 in data set [6] was over 10 µM. The Activity result in data set [9] is recorded as “Non-toxic”. Also, the outcome in data set [10], in data set [11] and in data set [12] was inactive.

For `CC/C=C\C/C=C\C/C=C\C/C=C\C/C=C\C/C=C\CCC(=O)O` [DOCONEXENT], the inhibition entry in [1], in data set [2], in [3], in [4], in data set [5] and in data set [7] was “inactive” each time. For the same compound, the inhibition result in data set [8] and in [13] was “inactive” throughout. Also, the CC50 in data set [6] is over 10 µM. In data set [9], the Activity result was “Non-toxic”. For the same compound, the outcome in data set [10], in data set [11] and in data set [12] was inactive.

As to `CCCCCCCC/C=C\CCCCCCCC(=O)O` [OLEIC ACID], the inhibition result in data set [1], in data set [2], in data set [3], in data set [4], in data set [5] and in data set [7] was “inactive” each time. Besides, the inhibition entry in [8] and in data set [13] was “inactive” in each case. Moreover, the CC50 in [6] is over 10 µM. The Activity entry in data set [9] is on record as “Non-toxic”. For the same compound, the result in [10], in data set [11] and in [12] was inactive.

For `CCCCCCCCCCCCCCCCCC(=O)O` [STEARIC ACID], the inhibition entry in [1], in [2], in data set [3], in [4], in data set [5] and in data set [7] was “inactive” throughout. In addition, the inhibition entry in data set [8] and in data set [13] was “inactive” in each case. In data set [6], the CC50 is over 10 µM. The Activity result in [9] is “Non-toxic”. Also, the outcome in data set [10], in [11] and in data set [12] was inactive.

Turning to `CCC(=O)O` [PROPIONIC ACID], the inhibition entry in [1], in data set [2], in data set [3], in data set [4], in [5] and in data set [7] was “inactive” throughout. In addition, the inhibition entry in data set [8] and in [13] was “inactive” each time. The CC50 in data set [6] was over 10 µM. For the same compound, the Activity result in [9] is reported as “Non-toxic”. In addition, the outcome in data set [10], in data set [11] and in data set [12] was inactive.

In the case of `CC1=CC(=O)c2ccccc2C1=O`, the inhibition result in data set [3] and in data set [7] was “Active” in each case.
